Source: ChEMBL document CHEMBL1125351, “Isobenzofurans as conformationally constrained miconazole analogues with improved antifungal potency” (1992)
Values after ≈ are worked out from the molar mass of the structure shown. Values joined by “and” are separate entries in the source; they are usually repeats but may differ in a detail not shown here. Equal values may be shown once.

Tests used:
Candida tropicalis [1] = assay: Minimum inhibitory concentration against Candida tropicalis at a pH of 5.7 using SDB medium; assay type: functional
How it was run: (§1)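 Broth dilution in Sabouraud dextrose broth, pH 5.7. Compounds dissolved in DMSO or ethanol, serially diluted in medium, inoculated and incubated at 27 °C. Wells read visually at 48 h. MIC is the lowest concentration giving complete growth inhibition.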

Candida = assay: Compound is evaluated for geometric mean of MIC values of Candida species; assay type: functional; design: unit not given beside the values
Candida albicans [2] = assay: Minimum inhibitory concentration against Candida stellatoidea at a pH of 5.7 using SDB medium; assay type: functional; how it was run: as §1
[3] = Geometric mean for the above three species of Candida, tested in EMEM medium; assay type: functional
How it was run: (§2)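 Candida MICs in Eagle's minimum essential medium, pH 7.0. Compounds in DMSO or ethanol were serially diluted in medium, inoculated and incubated at 37 °C under CO₂. […] The summary value is the geometric mean of the MICs across strains.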

Epidermophyton floccosum = assay: Minimum inhibitory concentration against Epidermophyton floccosum at a pH of 5.7 using SDB medium; assay type: functional
How it was run: (§3)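 Dermatophyte isolates tested by serial broth dilution in SDB, pH 5.7. Compound stocks in DMSO or ethanol, incubated at 27 °C, and growth read visually at 72 h. MIC is the lowest concentration with no visible growth. The summary value is the geometric mean of the MICs across the organisms.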

Nannizzia gypsea = assay: Minimum inhibitory concentration against Microsporum gypseum at a pH of 5.7 using SDB medium; assay type: functional; how it was run: as §3
Candida albicans [4] = assay: Minimum inhibitory concentration against Candida albicans using eagles minimum essential medium (EMEM); assay type: functional; how it was run: as §2
Candida albicans [5] = assay: Minimum inhibitory concentration against Candida albicans at a pH of 5.7 using SDB medium; assay type: functional; how it was run: as §1
Candida parapsilosis = assay: Minimum inhibitory concentration against Candida parapsilosis at a pH of 5.7 using SDB medium; assay type: functional; conditions: Lodderomyces parapsilosis; how it was run: as §1
Trichophyton rubrum = assay: Minimum inhibitory concentration against Trichophyton rubrum at a pH of 5.7 using SDB medium; assay type: functional; how it was run: as §3
Candida tropicalis [6] = assay: Minimum inhibitory concentration against Candida tropicalis using eagles minimum essential medium (EMEM); assay type: functional; how it was run: as §2
Microsporum canis = assay: Minimum inhibitory concentration against Microsporum canis at a pH of 5.7 using SDB medium; assay type: functional; how it was run: as §3
Trichophyton benhamiae = assay: Minimum inhibitory concentration against Trichophyton mentagrophytes at a pH of 5.7 using SDB medium; assay type: functional, Arthroderma benhamiae; how it was run: as §3
Arthrodermataceae [7] = assay: (§4) Compound is evaluated for geometric mean of MIC values of dermatophytes; assay type: functional; design: unit not given beside the values; how it was run: as §3
Candida albicans [8] = assay: Minimum inhibitory concentration against Candida stellatoidea using eagles minimum essential medium (EMEM); assay type: functional; how it was run: as §2
Cavia porcellus [9] = assay: In vivo inhibition of topical Trichophyton infection in Guinea Pig after drug administration; assay type: functional
How it was run: (§5)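 Guinea pigs (5 per compound) infected with T. mentagrophytes D24 by swabbing a homogenate onto shaven, abraded skin. From day 4 post-infection, 0.25% (w/v) compound in EtOH–PEG 400–glycerol (10:45:45) was rubbed in topically twice daily for 10 days. Hair samples were cultured on SDA at 27 °C for up to 16 days. Read-outs were the % negative cultures and the day each animal became culture-negative.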

Cricetinae gen. sp. [10] = assay: Inhibition of Vaginal Candida (C-60 strain) infection in Hamsters, estimated as Percent Area under curve at 0.25 % concentration after 4 days of administration; assay type: functional, Cricetulus griseus
Cricetinae gen. sp. [11] = assay: Inhibition of Vaginal Candida (C-60 strain) infection in Hamsters, estimated as Percent Area under curve at 0.25 % concentration after 8 days of administration; assay type: functional, Cricetulus griseus
Cricetinae gen. sp. [12] = assay: Inhibition of Vaginal Candida (C-60 strain) infection in Hamsters, estimated as Percent Area under curve at 0.01 % concentration after 4 days of administration; assay type: functional, Cricetulus griseus
How it was run: (§6)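 Hamster vaginal C. albicans infection (strains C43 or C60; 10 animals per compound). From day 5 post-infection, a cotton pellet holding 0.15 mL of 0.05% or 0.01% (w/w) compound in EtOH–PEG 400–glycerol (10:45:45) was inserted once daily for 4 or 8 days. Vaginal swabs were filtered and the filters cultured on SDA at 37 °C for 48 h. Read-out was the area under the % negative cultures versus time curve.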

Cricetinae gen. sp. [13] = assay: Inhibition of Vaginal Candida (C-43 strain) infection in Hamsters, estimated as Percent Area under curve at 0.25 % concentration after 8 days of administration; assay type: functional, Cricetulus griseus
Cavia porcellus [14] = assay: In vivo inhibition of topical Trichophyton infection in Guinea Pig during drug administration; assay type: functional; how it was run: as §5
Cricetinae gen. sp. [15] = assay: Inhibition of Vaginal Candida (C-60 strain) infection in Hamsters, estimated as Percent Area under curve at 0.05 % concentration after 4 days of administration; assay type: functional, Cricetulus griseus; how it was run: as §6
Cricetinae gen. sp. [16] = assay: Inhibition of Vaginal Candida (C-60 strain) infection in Hamsters, estimated as Percent Area under curve at 0.05 % concentration after 8 days of administration; assay type: functional, Cricetulus griseus; how it was run: as §6
Cricetinae gen. sp. [17] = assay: Inhibition of Vaginal Candida (C-43 strain) infection in Hamsters, estimated as Percent Area under curve at 0.05 % concentration after 8 days of administration; assay type: functional, Cricetulus griseus; how it was run: as §6
Cavia porcellus [18] = species: Cavia porcellus; assay: Lession score which is determined as number of animals minus days to become negative; assay type: functional; how it was run: as §5
Arthrodermataceae [19] = assay: as §4; assay type: functional; how it was run: as §3

Row | SMILES | MIC (Candida tropicalis [1]) [µg/mL] | MIC (Candida albicans [2]) [µg/mL] | MIC (Epidermophyton floccosum) [µg/mL] | MIC (Nannizzia gypsea) [µg/mL] | MIC (Candida albicans [4]) [µg/mL] | MIC (Candida albicans [5]) [µg/mL] | MIC (Candida parapsilosis) [µg/mL] | MIC (Trichophyton rubrum) [µg/mL] | MIC (Candida tropicalis [6]) [µg/mL] | MIC (Microsporum canis) [µg/mL] | MIC (Trichophyton benhamiae) [µg/mL] | MIC (Candida albicans [8]) [µg/mL] | Geometric mean (Candida) | Geometric mean [3] | Geometric mean (Arthrodermataceae [7]) | further results
1 | c1ccc(C2(Cn3ccnc3)OCc3ccccc32)cc1 (stereo not drawn) | 64 (≈ 232 µM) | 64 (≈ 232 µM) | < 0.031 | 64 (≈ 232 µM) | 0.25 (≈ 0.905 µM) | 64 (≈ 232 µM) | 8 (≈ 28.9 µM) | 16 (≈ 57.9 µM) | 0.125 (≈ 0.452 µM) | 16 (≈ 57.9 µM) | 16 (≈ 57.9 µM) | 0.25 (≈ 0.905 µM) | 48 | 0.2 | <5.2 | –
2 | Clc1ccc(C2(Cn3ccnc3)OCCc3ccccc32)cc1 (stereo not drawn) | 64 (≈ 197 µM) | 64 (≈ 197 µM) | < 0.031 | 1 (≈ 3.08 µM) | < 0.031 | 64 (≈ 197 µM) | 2 (≈ 6.16 µM) | 0.25 (≈ 0.77 µM) | < 0.031 | 1 (≈ 3.08 µM) | 0.125 (≈ 0.385 µM) | < 0.031 | 51 | < 0.02 | <0.22 | –
3 | Clc1ccc(COC(Cn2ccnc2)c2ccc(Cl)cc2Cl)c(Cl)c1 (stereo not drawn) [MICONAZOLE] | 4 (≈ 9.61 µM) | 8 (≈ 19.2 µM) | < 0.031 | 1 (≈ 2.4 µM) | 0.25 (≈ 0.601 µM) | 8 (≈ 19.2 µM) | < 0.031 | < 0.031 | 0.125 (≈ 0.3 µM) | < 0.031 | < 0.031 | 0.125 (≈ 0.3 µM) | <1.8 | 0.18 | <0.03 | Culture negative (Cavia porcellus [9]): 60%; Inhibition (Cricetinae gen. sp. [10]): 63%; Inhibition (Cricetinae gen. sp. [11]): 63%; Inhibition (Cricetinae gen. sp. [12]): 33%; Inhibition (Cricetinae gen. sp. [13]): 69%; Culture negative (Cavia porcellus [14]): 20%
4 | c1ccc(C2(Cn3ccnc3)SCc3ccccc32)cc1 (stereo not drawn) | 64 (≈ 219 µM) | 64 (≈ 219 µM) | 0.063 (≈ 0.215 µM) | 16 (≈ 54.7 µM) | 0.25 (≈ 0.855 µM) | 64 (≈ 219 µM) | 16 (≈ 54.7 µM) | 2 (≈ 6.84 µM) | 0.125 (≈ 0.427 µM) | 4 (≈ 13.7 µM) | 2 (≈ 6.84 µM) | 0.25 (≈ 0.855 µM) | 53 | 0.19 | – | Geometric mean (Arthrodermataceae [19]): 1.7

The next lines start with results.

Row | MIC (Candida tropicalis [1]) [µg/mL] | MIC (Candida albicans [2]) [µg/mL] | MIC (Epidermophyton floccosum) [µg/mL] | MIC (Nannizzia gypsea) [µg/mL] | MIC (Candida albicans [4]) [µg/mL] | MIC (Candida albicans [5]) [µg/mL] | MIC (Candida parapsilosis) [µg/mL] | MIC (Trichophyton rubrum) [µg/mL] | MIC (Candida tropicalis [6]) [µg/mL] | MIC (Microsporum canis) [µg/mL] | MIC (Trichophyton benhamiae) [µg/mL] | MIC (Candida albicans [8]) [µg/mL] | SMILES | Geometric mean (Candida) | Geometric mean [3] | Geometric mean (Arthrodermataceae [7]) | further results
5 | > 64 | > 64 | 8 (≈ 24.4 µM) | > 64 | – | > 64 | 32 (≈ 97.6 µM) | 64 (≈ 195 µM) | – | > 64 | > 64 | – | OC1OC(Cn2cncn2)(c2ccc(Cl)cc2)c2ccccc21 (stereo not drawn) | – | – | >54 | –
6 | 16 (≈ 51.5 µM) | 32 (≈ 103 µM) | < 0.031 | 4 (≈ 12.9 µM) | < 0.031 | 16 (≈ 51.5 µM) | 0.25 (≈ 0.804 µM) | 2 (≈ 6.44 µM) | 0.125 (≈ 0.402 µM) | 2 (≈ 6.44 µM) | 2 (≈ 6.44 µM) | < 0.031 | Clc1ccc(C2(Cn3ccnc3)OCc3ccccc32)cc1 (stereo not drawn) | 7.2 | < 0.03 | <0.86 | Culture negative (Cavia porcellus [9]): 87%; Inhibition (Cricetinae gen. sp. [15]): 88%; Inhibition (Cricetinae gen. sp. [12]): 30%; Inhibition (Cricetinae gen. sp. [16]): 88%; Inhibition (Cricetinae gen. sp. [17]): 89%; Lesion score (Cavia porcellus [18]): 3 and >2; Culture negative (Cavia porcellus [14]): 90%
7 | 64 (≈ 205 µM) | 32 (≈ 103 µM) | < 0.031 | 4 (≈ 12.8 µM) | < 0.031 | 64 (≈ 205 µM) | 1 (≈ 3.21 µM) | 1 (≈ 3.21 µM) | < 0.031 | 1 (≈ 3.21 µM) | 1 (≈ 3.21 µM) | < 0.031 | Clc1ccc(C2(Cn3cncn3)OCc3ccccc32)cc1 (stereo not drawn) | 16 | < 0.02 | <0.57 | –
